AI-2 QS modul: modulates the Vibrio harveyi AI-2 quorum sensing system; Vibrio harveyi JMH597 AI-2 luminescence/OD600 ratio, 9 h; hits give low values; strain lacks LuxN and CqsS sensors; 0 = neutral-control median; activity change, % at 7.5 µM; actives 0.4% (n = 300,000); AID 2094; in the data active = activity change below about -75%, passing the limit was not always enough;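 also: luminescence divided by OD600 gain over 9 h not by final OD600 alone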
T cruzi repl: T. cruzi replication inhibition. actives 1.4% (n = 300,000). inhibition, % (no concentration beside the values). T. cruzi beta-gal in NIH3T3, luminescence, 90 h. AID 1885;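 active = mean inhibition across valid replicates above about 55%, limit read from the data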;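 also: signal also drops with host cell toxicity which is not excluded here; 0% = plate median of DMSO wells and 100% = zero luminescence signal; higher percent means less beta-gal luminescence so fewer parasites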
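System – NIH/3T3 host cells with β-galactosidase reporter T. cruzi · Doses – single 50 nL compound addition per well in DMSO · Reagent – 5000 T. cruzi trypomastigotes/well · Medium – Low-serum DMEM with 2% FBS · Timing – ≥90 h infection period, 3 h prior cell attachment · Evaluation – parasite load inhibition, % · Technique – GalScreen luminescence, 60 min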
CendR NRP1 mod: NRP-1/CendR interaction modulation; O14786; FAM-RPARPAR peptide binding to NRP-1, fluorescence polarization; inhibition, % at 25 µM; actives 0.85% (n = 360,000); AID 602438;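 active = inhibition or corrected inhibition above about 18%, plus a signal ratio from 0.5 to 1.5, limit read from the data, passing the limit was not always enough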
V-ATPase pHluor: regulators of yeast V-ATPase proton transport; S. cerevisiae, pHLuorin cytosolic pH fluorescence; response, % at 10 µM; actives 0.37% (n = 350,000); AID 504577; in the data active = response mostly above about 7.3%, no sharp cut-off; inactive = mostly below about 5.4%; also: actives read high
Yeast superoxide: yeast age-related superoxide inhibition as caloric restriction mimetic | S. cerevisiae aged cells, superoxide DHE fluorescence; hits give low values | AID 2690 | superoxide response (% of plate mean), % at 10 µM | actives 0.18% (n = 330,000);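 active = superoxide response under a set limit, about three screen SD below normal, cut at about 65% in these data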;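 also: yeast aged for seven days with compound at 30 °C before DHE staining; 100% = average MFI of all compound-treated wells on the plate with controls excluded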
HIF activator: HIF pathway transcriptional activation | activation, % at 7.5 µM (by protocol) | actives 0.32% (n = 300,000) | U2OS HRE-luciferase reporter, luminescence; normalized: DMSO 0%, desferrioxamine 100%;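 active = mean activation of at least 10% of the iron chelator positive control signal, with at least half of replicates also reaching 10%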
* = called active by the depositor; . = not tested or not shown. The list is not random: actives were taken first. Their share in the collection is about 3%.

SMILES	AI-2 QS modul	T cruzi repl	CendR NRP1 mod	V-ATPase pHluor	Yeast superoxide	HIF activator
CN(C)c1c(F)cc(C(=O)NC(=O)NCc2cccnc2)cc1F	8.4	-6.4	-2.0	-2.8	95.2	1.5
COCCNC(=O)C1CC(c2ccc(C(F)(F)F)cc2)=NO1 (stereo unspecified)	21.1	-27.6	27.9*	-2.7	106.8	-0.2
CCCCNC1c2ccccc2C(=O)N1Cc1ccccc1 (stereo unspecified)	9.0	-6.1	-7.9	16.9*	102.8	-0.1
CCOC(=O)/C(=N\Nc1ccccc1Cl)N1CCN(c2ccccc2OC)CC1	12.3	67.2*	6.6	0.0	92.2	-0.8
CCCCN1/C(=C/c2ccc3ccccc3[n+]2CC)Sc2ccccc21	27.5	62.7*	-155.6	-6.0	.	0.4
COc1ccc(S(=O)(=O)NCC(c2ccc3c(c2)OCO3)N2CCOCC2)cc1C (stereo unspecified)	-11.1	-1.4	-10.5	0.4	86.7	-0.1
CC(=O)Nc1ncnc2c1c(-c1ccc(Cl)cc1)nn2C(C)(C)C	2.4	60.6*	0.0	3.6	72.3	0.0
COc1ccc(C2CC(c3ccc4ccccc4c3)=NN2C(=O)CNC2CCCCC2)cc1 (stereo unspecified)	14.6	79.9*	7.8	1.7	91.6	-6.1
CCOc1ccccc1-c1nc(-c2ccc(NC(=O)Cc3ccccc3OC)cc2)no1	5.3	56.3*	-15.1	1.1	101.7	-1.1
Cc1cc(NC2=CC(=O)C(=O)c3ccccc32)no1	.	.	28.5*	-0.9	.	.
O=C(N/N=C/c1cc2c3c(c1O)CCCN3CCC2)c1ccccc1O	577.2	58.8*	-6.0	.	.	55.2*
C1CCC(n2nnnc2CN2CCCC2)CC1	1.7	8.2	-14.2	0.1	92.4	-0.4
O=C(Nc1ccc(OC(F)(F)F)cc1)N1CCN(c2ccnc3cc(Cl)ccc23)CC1	.	63.7*	2.0	-0.3	113.1	-1.4
CC1(c2ccc(Cl)cc2Cl)NC(=O)N(CC(=O)N2CCN(C(=O)c3ccco3)CC2)C1=O (stereo unspecified)	.	.	-2.4	5.0	89.5	.
CN1CCN(c2nc(N3CCN(c4ccccc4)CC3)ncc2F)CC1	-0.8	56.9*	0.5	5.4	103.2	.
Oc1[nH]c2ccc(Br)cc2c1N=NC(=S)Nc1ccc(F)cc1	35.7	59.3*	-1.3	1.9	104.4	-0.3
CCc1ccc(NC(=O)CN2C(=O)CC(C)S(=O)(=O)c3ccccc32)cc1 (stereo unspecified)	-4.2	2.4	9.2	0.8	71.4	0.3
CC1(C)C2CCC1(C)C(OCC[N+](C)(C)CC(=O)OC1CCCCC1)C2 (stereo unspecified)	3.9	63.1*	2.1	2.8	98.2	-0.1
COc1ccc2[nH]c3c(c2c1)CCN1C(=O)N([C@@H](C)C(=O)NC2CC2)C(=O)[C@]31C	3.7	-19.6	-15.7	2.1	107.8	-0.3
COCCN(C(=O)c1ccc(C)c(S(=O)(=O)N2CCOCC2)c1)c1c(N)n(CC(C)C)c(=O)[nH]c1=O	.	.	28.7*	-2.7	.	.
CCOC(=O)N1CCN(C(=O)C2CCC(CNS(=O)(=O)c3ccc(Cl)cc3)CC2)CC1 (stereo unspecified)	8.3	-0.2	27.3*	-1.8	98.0	0.4
Cc1ccc(CSc2nnc3ccc(-c4ccncc4)nn23)cc1	-0.8	11.6	-2.9	-5.7	96.7	0.2
Cc1ccc(C)c(N2CCN(CC(=O)Nc3ccc([N+](=O)[O-])cc3C(=O)Nc3ccccc3F)CC2)c1	32.0	70.6*	-2.5	-3.2	99.8	-0.4
CCCC(C)NC(=S)NC(=O)c1cc(S(=O)(=O)N2CCOCC2)ccc1C (stereo unspecified)	34.6	-27.4	-1.6	4.7	103.2	-0.3
CCc1ccc(NC2=NCC(c3ccccc3)S2)cc1 (stereo unspecified)	-95.2*	19.9	2.7	5.3	103.2	5.3
c1ccc(C[C@H]2CNCCN2CC2CCCCC2)cc1	19.5	-8.2	9.4	-1.4	94.4	0.5
O=S(c1ccccc1)C(c1ccccc1)c1ccccc1 (stereo unspecified)	.	.	-4.6	0.0	.	.
CCCCC1=CC2=CC(=O)C(C)(OC(=O)CC)C(=O)C2=CN1CC(C)C (stereo unspecified)	39.7	18.5	4.0	-1.4	107.1	-1.9
